pIC50: −log10 of the molar value.
Experiments:
[1] = Cytotoxicity of HCMV in human foreskin fibroblasts cells; assay type: functional, cell-based; settings: Fibroblast
Summary of the method: (§1)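 Visual cytotoxicity was scored in uninfected cells of the same host monolayers used for the plaque assays, on a 0 to 4+ scale at 35- and 60-fold magnification, at the time plaques were counted.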

[2] = test system: Mus musculus; assay: Compound was evaluated for percent mortality of mice inoculated with murine cytomegalovirus at a concentration of 50 mg/kg at 48 h; assay type: ADME, organism-based; set-up: dose 50 mg/kg; settings: in vivo
Summary of the method: (§2)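 Three-week-old female Swiss Webster mice infected ip with 2×10^5 PFU MCMV Smith strain; groups of 15 given drug ip twice daily for 5 days, starting 6, 24 or 48 h after inoculation. Toxicity controls received drug without virus. Mortality followed daily for 21 days; final mortality compared with placebo by Fisher Exact Test.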

[3] = test system: Mus musculus; assay: Compound was evaluated for percent mortality of mice inoculated with murine cytomegalovirus at a concentration of 5.6 mg/kg; drug toxicity control; assay type: functional; summary of the method: as §2
[4] = test system: Mus musculus; assay: Compound was evaluated for mean day of death at 1.9 mg/kg at 6 h; assay type: functional
Summary of the method: (§3)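 Three-week-old female Swiss Webster mice inoculated ip with 2×10^5 PFU MCMV Smith strain. Groups of 15 dosed ip twice daily for 5 days, starting 6, 24 or 48 h post-inoculation. Held 21 days with daily mortality checks. Final mortality and mean day of death (dying animals) computed. Mortality versus placebo by Fisher Exact Test, MDD by Mann–Whitney U-rank test.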

[5] = Cytotoxicity of human simplex virus type 1 in monkey kidney cells; assay type: functional, cell-based; settings: Cercopithecidae; summary of the method: as §1
[6] = test system: Mus musculus; assay: Compound was evaluated for 15 mice treated ip twice daily for 5 days at a dose of 5.6 mg/kg at 6 hr followed (MCMV) virus inoculation; assay type: functional; settings: route intraperitoneal; summary of the method: as §3
[7] = test system: Mus musculus; assay: Compound was evaluated for 15 mice treated ip twice daily for 5 days at a dose of 50 mg/kg at 24 h followed (MCMV) virus inoculation; assay type: functional; settings: route intraperitoneal; summary of the method: as §3
[8] = test system: Mus musculus; assay: Compound was evaluated for mean day of death at 50 mg/kg at 48 h; assay type: functional; summary of the method: as §3
[9] = test system: Mus musculus; assay: Compound was evaluated for percent mortality of mice inoculated with murine cytomegalovirus at a concentration of 1.9 mg/kg at 24 h; assay type: organism-based; set-up: dose 1.9 mg/kg; settings: in vivo; summary of the method: as §3
[10] = test system: Mus musculus; assay: Compound was evaluated for mean day of death at 5.6 mg/kg at 48 h; assay type: functional; summary of the method: as §3
[11] = Compound was evaluated for percent mortality of mice inoculated with murine cytomegalovirus at a concentration of 1.9 mg/kg; drug toxicity control; assay type: organism-based; set-up: dose 1.9 mg/kg; settings: mouse, in vivo
Summary of the method: (§4)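 Drug toxicity control: uninfected three-week-old female Swiss Webster mice, groups of 15, dosed ip twice daily for 5 days. Held 21 days with daily mortality checks. Final mortality and mean day of death for animals that died were calculated.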

[12] = test system: Mus musculus; assay: Compound was evaluated for mean day of death at 50 mg/kg at 6 h; assay type: functional; summary of the method: as §3
[13] = test system: Mus musculus; assay: Compound was evaluated for percent mortality of mice inoculated with murine cytomegalovirus at a concentration of 50 mg/kg; drug toxicity control; assay type: functional; summary of the method: as §2
[14] = test system: Mus musculus; assay: Compound was evaluated for percent mortality of mice inoculated with murine cytomegalovirus at a concentration of 16.7 mg/kg at 24 h; assay type: organism-based; set-up: dose 16.7 mg/kg; settings: in vivo; summary of the method: as §3
[15] = test system: Mus musculus; assay: Compound was evaluated for 15 mice treated ip twice daily for 5 days at a dose of 1.9 mg/kg at 48 hr followed (MCMV) virus inoculation; assay type: functional; settings: route intraperitoneal; summary of the method: as §3
[16] = test system: Mus musculus; assay: Compound was evaluated for 15 mice treated ip twice daily for 5 days at a dose of 16.7 mg/kg followed (MCMV) virus inoculation; assay type: functional; settings: route intraperitoneal
[17] = test system: Mus musculus; assay: Compound was evaluated for mean day of death at 16.7 mg/kg at 6 h; assay type: functional; summary of the method: as §3
[18] = test system: Mus musculus; assay: Compound was evaluated for percent mortality of mice inoculated with murine cytomegalovirus at a concentration of 1.9 mg/kg at 48 h; assay type: organism-based; set-up: dose 1.9 mg/kg; settings: in vivo; summary of the method: as §3
[19] = test system: Mus musculus; assay: Compound was evaluated for 15 mice treated ip twice daily for 5 days at a dose of 5.6 mg/kg at 48 hr followed (MCMV) virus inoculation; assay type: functional; settings: route intraperitoneal; summary of the method: as §3
[20] = test system: Mus musculus; assay: Compound was evaluated for mean day of death at 16.7 mg/kg at 24 h; assay type: functional; summary of the method: as §3
[21] = test system: Mus musculus; assay: Compound was evaluated for percent mortality of mice inoculated with murine cytomegalovirus at a concentration of 5.6 mg/kg at 6 h; assay type: ADME, organism-based; set-up: dose 5.6 mg/kg; settings: in vivo; summary of the method: as §2
[22] = test system: L1210; assay: In vitro inhibition of L1210 cell growth to half of the control rate; assay type: functional, cell-based; settings: Mus musculus
Summary of the method: (§5)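 Murine L1210 leukemia cells in static suspension culture in Fischer's medium with compound for 4 days. Growth rate is the ratio of control to treated population doubling time; where the rate changed, the final rate was used. IC50 is the concentration giving 50% of control growth rate; single-concentration value at 100 μM.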

[23] = test system: Mus musculus; assay: Compound was evaluated for 15 mice treated ip twice daily for 5 days at a dose of 16.7 mg/kg at 24 hr followed (MCMV) virus inoculation; assay type: functional; settings: route intraperitoneal; summary of the method: as §3
[24] = test system: Mus musculus; assay: Compound was evaluated for 15 mice treated ip twice daily for 5 days at a dose of 16.7 mg/kg at 48 hr followed (MCMV) virus inoculation; assay type: functional; settings: route intraperitoneal; summary of the method: as §3
[25] = test system: L1210; assay: In vitro inhibition of L1210 cell growth.; assay type: functional, Mus musculus; set-up: concentration or dose not given beside the values; summary of the method: as §5
[26] = Compound was evaluated for cytotoxic activity against BSC cells; assay type: functional, cell-based; settings: Cercopithecidae
Summary of the method: (§6)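 Visual cytotoxicity in uninfected areas of plaque-reduction cultures. HFF cells grown in MEM(E) + 10% FBS for HCMV (Towne) assays; BSC-1 cells for HSV-1 (S-148) assays. Drug in overlay medium. Cytopathology scored 0 to 4+ at 35- and 60-fold magnification on the staining day.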

[27] = test system: Human alphaherpesvirus 1; assay: Inhibition of herpes simplex virus (HSV-1) in yield reduction assay; assay type: functional, organism-based
[28] = test system: Mus musculus; assay: Compound was evaluated for percent mortality of mice inoculated with murine cytomegalovirus at a concentration of 50 mg/kg at 6 h; assay type: ADME, organism-based; set-up: dose 50 mg/kg; settings: in vivo; summary of the method: as §2
[29] = test system: Mus musculus; assay: Compound was evaluated for percent mortality of mice inoculated with murine cytomegalovirus at a concentration of 1.9 mg/kg at 6 h; assay type: organism-based; set-up: dose 1.9 mg/kg; settings: in vivo; summary of the method: as §3
[30] = test system: Mus musculus; assay: Compound was evaluated for percent mortality of mice inoculated with murine cytomegalovirus at a concentration of 50 mg/kg at 24 h; assay type: ADME, organism-based; set-up: dose 50 mg/kg; settings: in vivo; summary of the method: as §2
[31] = Compound was evaluated for cytotoxic activity against HFF cells; assay type: functional, cell-based; settings: Homo sapiens; summary of the method: as §6
[32] = test system: Human alphaherpesvirus 1; assay: Inhibition of herpes simplex virus (HSV-1) in plaque reduction assay; assay type: functional, organism-based
Summary of the method: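 HSV-1 S-148 strain plaque reduction in BSC-1 monkey kidney monolayers, with about 100 PFU inoculum and compound dissolved in the overlay medium. IC50 came from linear regression of percent inhibition against log concentration, with a positive control in each set.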

[33] = species: Mus musculus; assay: Inhibition of herpes simplex virus […](HSV-2) in mouse embryo fibroblasts cell lines was determined by plaque assay; assay type: functional, organism-based; settings: Fibroblast
Summary of the method: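 Plaque reduction used MCMV Smith in primary mouse embryo fibroblasts, HCMV AD169 in low-passage HFF, and HSV-1 E-377 and HSV-2 MS in MEF, rabbit kidney or HFF. IC50 was determined against untreated controls; two or more experiments.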

[34] = test system: Mus musculus; assay: Compound was evaluated for mean day of death at 5.6 mg/kg at 24 h; assay type: functional; summary of the method: as §3
[35] = test system: Mus musculus; assay: Compound was evaluated for 15 mice treated ip twice daily for 5 days at a dose of 1.9 mg/kg at 6 hr followed (MCMV) virus inoculation; assay type: functional; settings: route intraperitoneal; summary of the method: as §3
[36] = test system: Mus musculus; assay: Compound was evaluated for mean day of death at 50 mg/kg at 24 h; assay type: functional; summary of the method: as §3
[37] = test system: Mus musculus; assay: Compound was evaluated for mean day of death at 16.7 mg/kg; drug toxicity control; assay type: functional; summary of the method: as §4
[38] = test system: Mus musculus; assay: Compound was evaluated for percent mortality of mice inoculated with murine cytomegalovirus at a concentration of 5.6 mg/kg at 48 h; assay type: ADME, organism-based; set-up: dose 5.6 mg/kg; settings: in vivo; summary of the method: as §2

Nc1ncnc2c1c(Br)cn2COC(CO)CO showed a pIC50 [1] of less than 4.00, a Mortality [2] of 87% and a mortality at 5.6 mg/kg [3] of 0%. It also gave an MDD [4] of 6.2, a pIC50 [5] of less than 4.00 and an Activity [6] of 1. For the same molecule, the Activity [7] was 14, the MDD [8] was 7.5 and the Mortality [9] was 60%. The MDD [10] was 5.5, the Mortality [11] was 0% and the MDD [12] was 10.8. It also gave a mortality at 50 mg/kg [13] of 0%, a Mortality [14] of 80% and an Activity [15] of 10. The Activity [16] was 1, the MDD [17] was 8.7 and the Mortality [18] was 67%. It also gave an Activity [19] of 6, an MDD [20] of 7.1 and a Mortality [21] of 7%. It also gave a pIC50 [22] of 6.15, an Activity [23] of 12 and an Activity [24] of 13. It also gave an Activity [25] of 0%, a pIC50 [26] of less than 4.00 and an IC90 [27] of 17 µM. It also gave a Mortality [28] of 60%, a Mortality [29] of 33% and a Mortality [30] of 93%. It also gave a pIC50 [31] of less than 4.00, a pIC50 [32] of 5.70 and a pIC50 [33] of 5.72. It also gave an MDD [34] of 6.3, an Activity [35] of 5 and an MDD [36] of 8.8. It also gave an MDD [37] of 5 and a Mortality [38] of 40%.

Source: ChEMBL document CHEMBL1124846, “Synthesis, antiproliferative, and antiviral activity of certain 4-substituted and 4,5-disubstituted 7-[(1,3-dihydroxy-2-propoxy)methyl]pyrrolo[2,3-d]pyrimidines” (J Med Chem, 1990)
